Results: PubChem BioAssay AID720543 (The Scripps Research Institute Molecular Screening Center, 2013)
The whole screen tested about 370,000 compounds, of which about 2,000 (0.54%) were called active. The list comes from a sample in which actives are over-represented; it also holds similar structures and randomly drawn compounds. Values without a mark were called inactive.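 Rule for the calls: active = inhibition exceeding the mean over every tested compound plus 3 SD (cut at about 30% in these data); inactive = the rest.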

Each compound was assayed against (Lyso)-N-acylphosphatidylethanolamine lipase (Mus musculus) (UniProt Q8VD66) (assay: mouse ABHD4 hydrolase activity blockers – biochemical, fluorescence polarization, primary screen (AID 720543;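 note: 0% = plate median of compound wells and 100% = S159A mutant with DMSO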)). Details: purified mABHD4, FP-Rh probe fluorescence polarization; at 8.92 µM; active compounds read high.
Outline: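 Test system: mouse ABHD4 enzyme, wild type. Reagent: FP-Rh fluorescent activity-based probe, added after compound pre-incubation. Timing: pre-incubation 45 min, probe exposure 60 min, at 25 °C. Technique: FP readout, ex 525 nm / em 598 nm. Benchmarks: high control S159A mutant with DMSO, low control median of compound wells.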

Sequence of (Lyso)-N-acylphosphatidylethanolamine lipase (Mus musculus) (Q8VD66 whole entry, looked up): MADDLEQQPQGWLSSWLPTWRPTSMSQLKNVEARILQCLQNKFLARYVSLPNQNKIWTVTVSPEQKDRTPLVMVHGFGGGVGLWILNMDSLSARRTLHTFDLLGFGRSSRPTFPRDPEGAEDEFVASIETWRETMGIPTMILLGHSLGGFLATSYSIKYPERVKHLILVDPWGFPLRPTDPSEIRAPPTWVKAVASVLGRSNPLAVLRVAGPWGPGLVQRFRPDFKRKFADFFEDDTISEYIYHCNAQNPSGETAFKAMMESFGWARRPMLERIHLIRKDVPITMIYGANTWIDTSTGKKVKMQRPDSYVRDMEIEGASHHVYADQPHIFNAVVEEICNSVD

| Compound | inhibition |
| --- | --- |
| CO[C@H]([C@H](C)/C=C/N(C)C=O)[C@@H](C)C(=O)CC[C@H](C)[C@H](O)[C@H](C)[C@H]1OC(=O)/C=C/C(C)=C/[C@H](O)[C@H](OC)C[C@@H]2C=CC[C@@H](C[C@H](OC)[C@@]3(CO3)[C@@H](OC)C[C@@H](OC)[C@@H]1C)O2 | -6.78% |
| c1ccc(C2NCc3ccccc3-n3cccc32)cc1 (stereo not given) | 6.15% |
| COc1ccc(NC(=O)N2CCC3(CC2)OCCO3)c(OC)c1 | 2.18% |
| O=c1c2ccccc2[nH]c(=S)n1-c1cccc(Cl)c1 | 6.67% |
| C/C=C/CC1(CC)C(=O)NC(=S)NC1=O | 5.1% |
| CCOc1ccc(-c2cc(C)[n+](CCN(CC)CC)c(-c3ccc(OCC)cc3)c2)cc1 | 5.92% |
| CCOc1cccc(=NC2CCCCC2)c2c(C)[nH]c(C)c12 | 34.4% (active) |
| COc1cc(-n2c(=S)[nH]c3ccc(C)cc3c2=O)c(Cl)cc1Cl | 36.9% (active) |
| CC12CN3CC(C)(CN(C1)C3c1cccs1)C2 (stereo not given) | 2.23% |
| Clc1ccc([C@@H]2CC3CCC2N3)cn1 (stereo not given in full) | 7.57% |
